According to PMC3447108 (Bioconjugate chemistry, 2012):
Where two headings read alike, the source gives them in different places.

How the values were obtained:
[1] = system: RGC-5 cells; assay: NMDA / glutamate excitotoxicity model; type: cell-based, mouse; conditions: native and SS-differentiated; up to 5 mM, up to 48 hrs; data not shown
[2] = system: retinal ganglion cell apoptosis; conditions: directly applied into the vitreous humor; models of RGC degeneration; ref [6],[10]; cited from earlier work
[3] = system: RGC-5 cells; assay: Non-target activation in healthy cells, LysoTracker co-localization; type: cell-based, mouse
[4] = system: RGC-5 cells; type: cell-based, mouse; conditions: FITC-annexin V; compared to 3 with Alexa Fluor 647-annexin V; data not shown
Outline: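 RGC-5 cells are grown in phenol-free DMEM with 10% FBS at 37°C and 5% CO2. They are given 5 µM staurosporine in growth medium for 3 h, then co-incubated for 30 min with up to 10 µM quenched test compound plus FITC-annexin V. Propidium iodide (500 nM) is added for 5 min. Cells are rinsed three times in phenol-free medium and imaged by fluorescence microscopy.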

[5] = in vivo; cited from earlier work
[6] = molecular target: T1, caspase 3 (Homo sapiens, UniProt P42574); assay: Caspase 3 probe cleavage; type: biochemical; conditions: HEPES buffer pH 7.4, 10 mM DTT, 37°C, 640/680 nm
T1 sequence (P42574 29-175 limits assumed): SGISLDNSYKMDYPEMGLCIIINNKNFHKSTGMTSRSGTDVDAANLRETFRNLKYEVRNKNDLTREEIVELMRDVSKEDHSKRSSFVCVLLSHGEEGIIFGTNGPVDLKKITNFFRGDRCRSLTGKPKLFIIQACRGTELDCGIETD
T1 sequence (P42574 176-277 limits assumed): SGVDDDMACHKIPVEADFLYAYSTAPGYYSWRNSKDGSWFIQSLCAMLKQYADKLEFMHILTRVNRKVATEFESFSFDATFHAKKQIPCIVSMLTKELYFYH
Outline: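 Human recombinant caspase 3 (E. coli-expressed; 50 U, 1.4 × 10−6 mg) is pre-equilibrated for 10 min at 37°C in the stated buffer with 0.1% CHAPS, 10% glycerol and 1 mM EDTA. Quenched test compound (2 µM solution) is added, and fluorescence is read continuously for 30 min at 37°C. Signals are background-subtracted and normalized to enzyme mass. Initial 0–5 min rates come from linear fits; Km and kcat come from nonlinear regression of cleavage rates.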

[7] = system: RGC-5 cells; assay: Staurosporine differentiation and morphology of RGC-5 cells; type: cell-based, mouse
[8] = system: RGC-5 cells; assay: Induction of apoptosis and probe activation by cytotoxic agents; type: cell-based, mouse
[9] = Figures 5–7, S9, S10 (ionomycin), Figure 6 (SS), doxorubicin data not shown

## CN[C@H](CC(=O)O)C(=O)O [NMDA]
[1]
  loss in viability: no loss in viability

## (kkkrkv) linked to a cleavage sequence consisting of L amino acids (KDEVDAPC) [compound 1]
[2]
  detection of RGC apoptosis in vivo: detect RGC apoptosis in models of RGC degeneration in vivo
[3]; 2 hr exposure, fluorescence microscopy
  probe signal in healthy cells: no significant probe signal
[3]; SS-differentiated RGC-5 cells, 3 hrs
  Pearson’s coefficient, LysoTracker compartments and activated probe: 0.612
[3]; healthy native and SS-differentiated RGC-5 cells, 3 hrs
  punctate probe signal in LysoTracker-labeled compartments: delayed appearance of punctate signal
[3]; native RGC-5 cells, 3 hrs
  Pearson’s coefficient, LysoTracker compartments and activated probe: 0.566
[4]
  coincidence of probe activation with annexin V binding: Identical results
[5]
  systemic toxicity: without the systemic toxicity of the HIV-1 Tat sequence
[6]
  kcat/Km: 435 (FU min^−1 µM^−1)/nM

## CN[C@@H]1C[C@H]2O[C@@](C)([C@@H]1OC)n1c3ccccc3c3c4c(c5c6ccccc6n2c5c31)C(=O)NC4 [SS, staurosporine]
[7]; 0.5 µM SS, 37°C, bright field microscopy
  time to differentiation morphology: ≤ 1 hour
[7]; SS, room temperature
  time to completion of morphological changes: approximately 2 hours
[7]; concentrations exceeding the value
  toxic concentration (blebbing and disruption of neurite morphology): exceeding 2 µM
[8]; [9]
  apoptosis and probe activation upon treatment: readily observed

## C[C@H](CCC(=O)O)C[C@H](C)C[C@H](C)C(=O)/C=C(\O)[C@H](C)C[C@H](C)C/C=C/[C@@H](C)[C@@H](O)[C@@H](C)[C@@H](O)C[C@@H]1CC[C@@](C)([C@H]2CC[C@@](C)([C@@H](C)O)O2)O1 [ionomycin]
[8]; [9]
  apoptosis and probe activation upon treatment: readily observed

## COc1cccc2c1C(=O)c1c(O)c3c(c(O)c1C2=O)C[C@@](O)(C(=O)CO)C[C@@H]3O[C@H]1C[C@H](N)[C@H](O)[C@H](C)O1 [doxorubicin]
[8]
  apoptosis and probe activation upon treatment: readily observed
